Screening results: PubChem, The Scripps Research Institute Molecular Screening Center
Only some compounds are listed: those with a hit (about 2.3% of all), similar ones and a draw of the others.
ADAM17 inh = ADAM17 inhibitors, primary screen, biochemical, QFRET | Disintegrin and metalloproteinase domain-containing protein 17 (Homo sapiens), P78536 | recombinant ADAM17, EDANS/DABCYL FRET peptide cleavage | inhibition, % at 6.95 µM | 370,000 compounds, 0.83% hits | AID 720648, 2013;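 active means inhibition above the mean of compounds lying between control limits plus 3 SD, set per campaign, cut at about 8.5% in these data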
TbMetRS inhib = T. brucei MetRS inhibitors, primary screen, biochemical, luminescence; methionyl-tRNA synthetase (Trypanosoma brucei brucei); purified T. brucei MetRS, ATP depletion, Kinase-Glo luminescence; inhibition, % at 11.9 µM; 360,000 compounds, 0.4% hits;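 active means inhibition above a per-plate cutoff of the control wells' mean inhibition plus 3 SD, cut at about 5.5% in these data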
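Material: parasite MetRS enzyme / Replication: singlicate, one well per compound / Signal: luminescence of leftover ATP / Schedule: 2 h aminoacylation at 25 °C after 15 min preincubation / Medium: HEPES-MgCl2-KCl buffer plus DTT, spermine, BSA, pyrophosphatase / Doses: 11.9 µM single point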
PLC-beta3 inh = human PLC-beta3 inhibitors, primary screen, biochemical, fluorescence; Purified PLC-beta3, fluorogenic substrate; inhibition, % at 12.2 µM; 370,000 compounds, 0.18% hits; AID 720704, 2013; in the data active means inhibition above about 11%
PLCg1 inh = PLC-gamma1 enzyme inhibitors, primary screen, biochemical, fluorescence, purified enzyme; 1-phosphatidylinositol 4,5-bisphosphate phosphodiesterase gamma-1 (Homo sapiens), P19174; fluorogenic substrate; inhibition, % at 12.2 µM; 370,000 compounds, 0.84% hits; in the data active means inhibition above about 9.5%
ADAM10 inh = human ADAM10 inhibitors, primary screen, biochemical, QFRET, HTS | Disintegrin and metalloproteinase domain-containing protein 10 (Homo sapiens), O14672 | recombinant ADAM10, EDANS/DABCYL FRET peptide cleavage, 3 h | inhibition, % at 7 µM | 370,000 compounds, 0.62% hits;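 active means inhibition above a per-campaign cutoff equal to the mean of compounds falling between control-based bounds plus 3 SD, cut at about 20% in these data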
Target sequence (O14672 214-748 limits assumed): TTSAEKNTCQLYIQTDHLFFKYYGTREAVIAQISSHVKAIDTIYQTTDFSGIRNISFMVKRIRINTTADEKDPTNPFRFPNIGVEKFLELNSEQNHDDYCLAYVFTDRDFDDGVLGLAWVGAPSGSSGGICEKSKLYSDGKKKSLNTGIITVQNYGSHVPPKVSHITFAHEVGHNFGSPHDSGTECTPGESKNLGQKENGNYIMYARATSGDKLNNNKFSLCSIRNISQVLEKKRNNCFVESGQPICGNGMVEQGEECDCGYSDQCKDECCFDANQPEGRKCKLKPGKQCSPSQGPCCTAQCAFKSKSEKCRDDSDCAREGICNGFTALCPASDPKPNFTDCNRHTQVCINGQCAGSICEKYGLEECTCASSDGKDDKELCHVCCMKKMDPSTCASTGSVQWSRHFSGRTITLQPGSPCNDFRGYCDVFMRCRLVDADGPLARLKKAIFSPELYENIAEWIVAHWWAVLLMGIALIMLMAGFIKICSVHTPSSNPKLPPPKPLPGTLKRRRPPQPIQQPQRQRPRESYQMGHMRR
ADAM10 confirm = human ADAM10 inhibitors, confirmation, biochemical, QFRET, triplicate; 2,100 compounds, 1% hits; AID 743208, 2013; inhibition, % at 6.95 µM; ADAM10 QFRET peptide cleavage, EDANS fluorescence; shares compounds with ADAM10 inh;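 active means inhibition above about 20% chosen separately for each screening run, limit read from the data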
ADAM17 ctr = ADAM17 inhibitors, counter-screen for ADAM10 exosite inhibitor project, biochemical, QFRET, high throughput | shares compounds with ADAM10 inh | ADAM17 QFRET peptide cleavage, EDANS fluorescence | inhibition, % at 6.95 µM | 2,100 compounds, 0.5% hits | AID 743214, 2013;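 active means mean triplicate inhibition above the solvent-only control wells' mean plus 3 SD, cut at about 12% in these data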
ADAM10 counter = ADAM10 inhibitors, counter-screen for ADAM17 exosite inhibitor project, biochemical, FRET, human ADAM10 | shares compounds with ADAM17 inh | recombinant ADAM10, EDANS/DABCYL FRET peptide cleavage, 3 h | inhibition, % at 6.95 µM | 2,900 compounds, 47% hits | AID 743256, 2014;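 active means mean inhibition over the triplicate runs exceeds the activity threshold set in the earlier primary screen, cut at about 20% in these data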
ADAM17 confirm = ADAM17 inhibitors, hit retest, confirmation, biochemical, QFRET peptide cleavage | shares compounds with ADAM17 inh | recombinant ADAM17, EDANS/DABCYL QFRET peptide cleavage | AID 743257, 2014 | 2,900 compounds, 65% hits | inhibition, % at 6.95 µM;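 active means mean inhibition across replicates above the hit cutoff set in the primary screen, cut at about 8.5% in these data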
A number is an active result; - = inactive; . = not tested or not shown.

SMILES	ADAM17 inh	TbMetRS inhib	PLC-beta3 inh	PLCg1 inh	ADAM10 inh	ADAM10 confirm	ADAM17 ctr	ADAM10 counter	ADAM17 confirm
CSc1cccc(NC(=O)/C=C/c2ccc(Cl)cc2)c1	13.6	-	-	-	22.2	-	-	44.9	15.8
CC(C)CN1CCC(CN2C(=S)NC[C@@H]2Cc2ccccc2)CC1	-	.	-	-	-	.	.	.	.
O=C(CN1CCN(S(=O)(=O)N2CCOCC2)CC1)Nc1cc(Cl)ccc1Cl	-	-	-	-	-	.	.	.	.
CCNC(=O)NC(=O)COC(=O)c1cccc(NS(=O)(=O)/C=C/c2ccccc2)c1	-	-	-	-	-	.	.	.	.
CC(C)c1c(C(=O)N/N=C/c2cccc3ccccc23)nnn1-c1nonc1N	10	-	-	-	20	-	-	27	20
Cc1ccc(S(=O)(=O)N(CCCO)CC(O)CON=C2c3ccccc3-c3ccccc32)cc1 (configuration not stated)	19	-	-	-	35	-	-	-	12
CCCCOC(=O)Nc1ccc(S(=O)(=O)Nc2ccc([N+](=O)[O-])cc2)cc1	-	-	-	-	-	.	.	.	.
O=C(CSc1nc2ccccc2[nH]1)Nc1cc(C(F)(F)F)ccc1N1CCOCC1	-	-	-	-	-	.	.	.	.
COC(=O)[C@]12C[C@H](CC(=O)NCc3cccc4ccccc34)C(=O)N(Cc3ccco3)C1=C[C@H](C(C)(C)C)O[C@@H]2C	9.4	.	-	-	24.4	-	-	31.6	14.8
CC(=O)c1ccc(NC(=O)CSc2nnc(-c3ccco3)c(-c3ccco3)n2)cc1	-	-	-	-	-	.	.	.	.
CCc1nc2ccc(C(=O)Nc3cc(-c4ccccc4)ccc3OC)cn2c1N(C)Cc1nccs1	11	-	-	-	27	-	-	-	15
N#CN1CCC(NS(=O)(=O)c2cccc(C(F)(F)F)c2)CC1	-	.	-	-	-	.	.	.	.
C=CC[C@H](CC(=O)N(CCO)Cc1ccccc1)C(=O)N[C@H](COC(=O)[C@@H](CC=C)Cc1ccc(F)cc1)Cc1ccccc1	11	-	-	-	21	-	-	25	16
CCOc1ccc(-n2c(SCC(=O)Nc3ccc(S(=O)(=O)Nc4nccs4)cc3)nnc2-c2ccc(C(C)(C)C)cc2)cc1	12	.	-	-	22	-	-	40	21
Cc1ccc(CCN2CC(C(=O)NC3CCC(C)CC3)CC2=O)cc1 (configuration not stated)	-	-	-	-	-	.	.	.	.
CCCCN(C)S(=O)(=O)c1ccc2[nH]c(=O)oc2c1	-	.	-	-	-	.	.	.	.
C[C@@H]1CN([C@@H](C)CO)C(=O)c2cc(Br)cnc2O[C@H]1CN(C)C(=O)Cc1cccnc1	-	-	-	-	-	.	.	.	.
Cc1ccccc1CN1CCCCC(NC(=O)c2ccccc2C)C1=O (configuration not stated)	-	.	-	-	-	.	.	.	.
O=C(CNc1cc(S(=O)(=O)N2CCCC2)ccc1OCC(F)(F)F)Nc1ccc(SC(F)F)cc1	16	-	-	-	20	-	-	35	20
COc1cc(/C=C2/SC(=S)N(Cc3ccccc3)C2=O)ccc1O	12	-	-	-	23	-	-	38	22
O=C(Nc1ccccc1)C1=C[C@@H](c2ccc(C(F)(F)F)cc2)C[C@@H](OCc2ccc(CO)cc2)O1	11	-	-	-	27	-	-	-	10
COc1ccc(/C=C(\C)C(=O)c2c(C)cc(C)[nH]c2=O)cc1	-	-	-	-	-	.	.	.	.
CCc1nc2ccc(C(=O)Nc3cc(-c4ccccc4)ccc3OC)cn2c1N(C)Cc1ccc(OC)cc1	-	-	-	-	-	.	.	.	.
CCOC(=O)Nc1n[nH]c(NC(=O)OCC)c1[N+](=O)[O-]	-	-	-	-	-	.	.	.	.
COc1ccc(NCc2nnc(SCC(=O)Nc3nc(-c4ccccc4)cs3)n2-c2ccccc2)cc1	-	-	-	-	-	.	.	.	.
SMILES	ADAM17 inh	TbMetRS inhib	PLC-beta3 inh	PLCg1 inh	ADAM10 inh	ADAM10 confirm	ADAM17 ctr	ADAM10 counter	ADAM17 confirm
C=C(C)COc1ccc(-c2n[nH]c(C)c2Oc2ccccc2OC)c(O)c1	12	-	-	-	26	-	-	41	20
CC1(Cc2ccc(C(F)(F)F)o2)C(=O)Nc2cc(-c3ccc(F)cc3F)ccc21 (configuration not stated)	13	-	-	-	45	-	-	44	24
C=CC[C@H](CC(=O)N(CCO)Cc1ccccc1)C(=O)N[C@H](COC(=O)[C@@H](CC=C)CC(=O)OC(C)(C)C)Cc1c[nH]c2ccccc12	13	-	-	-	26	-	-	45	22
O=C(CSc1ccc(-c2ccco2)nn1)Nc1ccc(F)cc1F	-	-	-	-	-	.	.	.	.
Cc1ccccc1CN(CC(=O)Nc1cccc([N+](=O)[O-])c1)S(=O)(=O)c1ccc(Cl)cc1	9.7	-	-	-	21	-	-	35	19
CC[C@]12c3[nH]c4ccc(Cl)cc4c3CCN1C(=O)[C@@H](CC(=O)NC/C=C(\C)CCC=C(C)C)C[C@@H]2C(=O)N1CCN(C(=O)C2CC2)CC1	-	-	-	-	-	.	.	.	.
C[C@@H]1CN([C@H](C)CO)C(=O)c2cc(NC(=O)Nc3ccc(C(F)(F)F)cc3)ccc2O[C@H]1CN(C)S(=O)(=O)c1cccs1	13	-	-	-	29	-	-	49	33
